Assay results taken from paper PMC7826400 (Proceedings of the National Academy of Sciences of the …, 2021).
Like-named read-outs stand apart in the source and are kept apart here. One block for each molecule: values may come before it.

Assays:
MdCMS_1 = experiment: DTNB endpoint assay, Lineweaver-Burk; format: biochemical, Malus domestica; details: read-out: Km ± SE
Procedure, shortened: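 Recombinant apple enzyme expressed in E. coli BL21 (ORF with or without putative chloroplast transit peptide) and purified. Activity measured by DTNB (Ellman's reagent) endpoint assay. Acetyl-CoA was varied with pyruvate held saturating at 10 mM. Absorbance was corrected against an identical mixture lacking α-ketoacid. Km was obtained by regression of Lineweaver–Burk plots, with two to three replications per regression.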

MdIPMS1 [1] = target: T1, MdIPMS1 (Malus domestica, UniProt A0A498I0D3); experiment: DTNB endpoint assay, feedback inhibition; format: biochemical; details: read-out: % inhibition at 0.05 mM
T1 sequence (A0A498I0D3 59-236): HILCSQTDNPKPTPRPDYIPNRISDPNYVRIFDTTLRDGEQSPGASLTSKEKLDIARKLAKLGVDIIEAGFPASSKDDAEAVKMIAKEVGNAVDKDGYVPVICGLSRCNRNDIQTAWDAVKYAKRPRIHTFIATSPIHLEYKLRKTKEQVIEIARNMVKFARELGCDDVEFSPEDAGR
T1 sequence (A0A498I0D3 250-642): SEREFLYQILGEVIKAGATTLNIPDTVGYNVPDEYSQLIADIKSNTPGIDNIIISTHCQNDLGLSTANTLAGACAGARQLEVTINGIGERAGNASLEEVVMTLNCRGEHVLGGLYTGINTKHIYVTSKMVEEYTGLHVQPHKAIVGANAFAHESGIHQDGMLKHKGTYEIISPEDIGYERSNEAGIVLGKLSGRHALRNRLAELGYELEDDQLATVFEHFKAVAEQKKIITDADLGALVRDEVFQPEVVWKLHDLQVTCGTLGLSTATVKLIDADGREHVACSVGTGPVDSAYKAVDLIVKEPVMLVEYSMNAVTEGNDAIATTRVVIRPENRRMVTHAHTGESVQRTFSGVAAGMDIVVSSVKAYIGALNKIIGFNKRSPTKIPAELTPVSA

MdIPMS2 [2] = target: T2, MdIPMS2 (Malus domestica, UniProt A0A498KQL4); experiment: DTNB endpoint assay, feedback inhibition; format: biochemical; details: read-out: % inhibition at 0.05 mM
T2 sequence (A0A498KQL4 64-634): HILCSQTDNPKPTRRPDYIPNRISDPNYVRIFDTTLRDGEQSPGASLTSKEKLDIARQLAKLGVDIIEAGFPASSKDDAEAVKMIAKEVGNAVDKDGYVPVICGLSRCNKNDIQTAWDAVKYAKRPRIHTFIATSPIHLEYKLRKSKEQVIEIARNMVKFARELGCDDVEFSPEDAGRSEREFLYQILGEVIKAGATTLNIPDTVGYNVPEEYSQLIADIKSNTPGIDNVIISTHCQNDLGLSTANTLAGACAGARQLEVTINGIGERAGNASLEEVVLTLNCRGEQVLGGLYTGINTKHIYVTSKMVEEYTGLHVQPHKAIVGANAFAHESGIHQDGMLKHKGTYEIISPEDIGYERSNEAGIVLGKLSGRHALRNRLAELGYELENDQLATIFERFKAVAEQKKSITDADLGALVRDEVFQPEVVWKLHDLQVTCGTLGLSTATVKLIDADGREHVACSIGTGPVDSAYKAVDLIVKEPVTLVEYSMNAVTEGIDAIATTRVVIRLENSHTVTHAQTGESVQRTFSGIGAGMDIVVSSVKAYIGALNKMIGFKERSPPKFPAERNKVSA

MdIPMS2 [3] = target: T2, MdIPMS2; experiment: DTNB endpoint assay, feedback inhibition; format: biochemical; details: 10 mM α-ketoisovalerate; threonine range 0 to 10 mM
MdIPMS1 [4] = target: T1, MdIPMS1; experiment: DTNB endpoint assay, feedback inhibition; format: biochemical; details: 10 mM α-ketoisovalerate; threonine range 0 to 10 mM

Km (MdCMS_1; saturating (10 mM) pyruvate): 6.6 ± 0.9 µM
Compound: CC(=O)SCCNC(=O)CCNC(=O)[C@H](O)C(C)(C)COP(=O)(O)OP(=O)(O)OC[C@H]1O[C@@H](n2cnc3c(N)ncnc32)[C@H](O)[C@@H]1OP(=O)(O)O [Acetyl-CoA]

Km (MdCMS_1; co-substrate acetyl-CoA): 2450 µM
Compound: CC(=O)C(=O)O [Pyruvate]

inhibition at 50 µM (MdIPMS1 [1]): 40%
inhibition at 50 µM (MdIPMS2 [2]): 70%
Compound: CC(C)C[C@H](N)C(=O)O [leucine]

The next lines start with the molecule.

Compound: C[C@@H](O)[C@H](N)C(=O)O [threonine]
% inhibition (MdIPMS2 [3]): both MdIPMS proteins were inhibited by elevated levels of threonine
% inhibition (MdIPMS1 [4]): both MdIPMS proteins were inhibited by elevated levels of threonine

Compound: CCC(=O)C(=O)O [α-Ketobutyrate]
Km (MdCMS_1; co-substrate acetyl-CoA): 3560 µM
